Assay results collected from several papers.
Compare with care: the assays were run in different laboratories.
Target: Myosin light chain kinase 2, skeletal/cardiac muscle (MYLK2, Homo sapiens, UniProt Q9H1R3)

SMILES | read-out | technique | concentration | remaining binding
COc1cnc(Nc2cccc(S(N)(=O)=O)c2)nc1N1CCN(c2ccccc2)CC1 | binding | competition with immobilised ligand | 1 µM | 100%
Cc1cnn2ncc(-c3ccnc(N(C)C)n3)c2c1 | binding |  | 1 µM | 100%
O=C(c1ccc(Nc2nccc(-c3cc4ccccc4s3)n2)cc1)N1CCC(N2CCCC2)CC1 | binding | competition with immobilised ligand | 1 µM | 0.8%
c1cnn2ncc(-c3ccnc(N4CCC45COC5)n3)c2c1 | binding |  | 1 µM | 77%
COc1ncc2cc3ccccc3nc2c1C#N | binding | competition with immobilised ligand | 5 µM | 84%
CN(C)c1nccc(-c2cnn3ncccc23)n1 | binding |  | 1 µM | 100%
O=C(c1ccc(Nc2ncc(Cl)c(-c3ccc(Cl)s3)n2)cc1)N1CCC(N2CCCC2)CC1 | binding | competition with immobilised ligand | 1 µM | 2.4%
C[C@H]1CCN(c2nccc(-c3cnn4ncccc34)n2)C1 | binding |  | 1 µM | 79%
CCOC(=O)c1cc2cc(-c3cc(C(=O)NCc4ccc(C(=O)O)cc4)nn3C)ccc2[nH]1 | cell-free assay | competition with immobilised ligand | 0.1 µM | 89%
c1cncc(-c2cccc(Nc3nccc(NC4CCCCC4)n3)c2)c1 | binding | competition with immobilised ligand | 10 µM | 70%
O=C(NCC1CCOCC1)c1n[nH]cc1NC(=O)c1c(F)cccc1F | binding | competition with immobilised ligand | 1 µM | 100%
Cc1c(C(=O)O)cc(-c2ccc(C3CCNCC3)cc2)c2ccc(-c3ccc(C(F)(F)F)cc3)cc12 | binding | competition with immobilised ligand | 1 µM | 100%
N[C@H]1CCN(c2nccc(-c3cnn4ncccc34)n2)C1 | binding |  | 1 µM | 92%
CN(C)CC#Cc1ccc(OCCCc2sc(N3CCc4cccc(C(=O)Nc5nc6ccccc6s5)c4C3)nc2C(=O)O)c(F)c1 | cell-free assay | competition with immobilised ligand | 1 µM | 100%
Nc1ncc2c(n1)-c1c([nH]c3ccc(C#CC4CC4)cc13)CCCC2 | binding | competition with immobilised ligand | 1 µM | 100%
Cc1nc(C2CCN(C(=O)c3ccc(OC(F)(F)F)cc3N)CC2)c2ncc(N3CCN(C)CC3)cc2n1 | cell-free assay | competition with immobilised ligand | 1 µM | 87%
CN(C)c1ncc(F)c(-c2cnn3ncccc23)n1 | binding |  | 1 µM | 100%
Cc1cc(NC(=O)c2cccc(S(F)(F)(F)(F)F)c2)cc(-n2ccn3nc(-c4cccnc4)cc23)c1 | cell-free assay | competition with immobilised ligand | 1 µM | 100%
O=C(c1ccc(Nc2ncc(Cl)c(-c3cc4ccccc4s3)n2)cc1)N1CCC(N2CCCC2)CC1 | binding | competition with immobilised ligand | 1 µM | 1.2%
COc1cc(-c2cn(C3CCc4c(F)cccc4N(CC(F)(F)F)C3=O)nn2)ccc1-n1cnc(C)c1 (stereo not drawn) | cell-free assay | competition with immobilised ligand | 1 µM | 100%
C[C@@H](c1ccc(-n2cnc3c(N)ncnc32)cc1)N1CCc2nn(C)c(Cc3ccccc3)c2C1=O | binding | competition with immobilised ligand | 0.1 µM | 85%
